Experimental findings from ChEMBL document CHEMBL3124928, “Synthesis, antileishmanial activity and docking study of N'-substitutedbenzylidene-2-(6,7-dihydrothieno[3,2-c]pyridin-5(4H)-yl)acetohydrazides” (Bioorg Med Chem Lett, 2014) are described below.

Data set [1] concerns Aspergillus niger. The data set is described as follows: Antifungal activity against Aspergillus niger NCIM 1196 by standard agar method. It counts as functional. Put shortly:
(§1)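 MIC determined by standard agar method, with dimethyl sulfoxide as solvent control.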

The test system of data set [2] is Candida albicans. The data set is described as follows: Antifungal activity against Candida albicans NCIM 3471 by standard agar method. It counts as functional. Put shortly:
as §1

Data set [3] concerns Bacillus subtilis. The data set is described as follows: Antibacterial activity against Bacillus subtilis NCIM 2063 by standard agar method. It counts as functional. Put shortly:
as §1

In data set [4] the test system is Staphylococcus aureus. The data set is described as follows: Antibacterial activity against Staphylococcus aureus NCIM 2901 by standard agar method. It counts as functional. Put shortly: as §1
Data set [5] relates to Pseudomonas aeruginosa. The data set is described as follows: Antibacterial activity against Pseudomonas aeruginosa NCIM 2036 by standard agar method. It counts as functional. Put shortly:
as §1

Data set [6] relates to Escherichia coli. The data set is described as follows: Antibacterial activity against Escherichia coli NCIM 2256 by standard agar method. It counts as functional. Put shortly: as §1
Data set [7] deals with HeLa. The data set is described as follows: Cytotoxicity against human HeLa cells up to 300 ug/ml after 72 hrs by MTT assay. It counts as cell-based.
The test system of data set [8] is Leishmania donovani. The data set is described as follows: Antileishmanial activity against Leishmania donovani NHOM/IN/80/DD8 promastigotes assessed as decrease in parasite growth after 72 hrs by MTT assay. It counts as functional, organism-based. The following applies: NHOM/IN/80/DD8, 72 h. The method in brief:
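Cultured promastigotes were used, and viability was read by a modified MTT assay, with formazan yield taken as proportional to metabolically active cells. IC50 is the concentration cutting cell growth by 50%, found by graphic interpolation.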
In general terms: Tetrazolium assays rely on reduction of a dye to a coloured formazan, in cell work by metabolically active cells.

For data set [9], the system named is Bacillus subtilis. The data set is described as follows: Antibacterial activity against Bacillus subtilis NCIM 2063 up to 300 ug/ml by standard agar method. It counts as functional, organism-based.
For data set [10], the system named is Pseudomonas aeruginosa. The data set is described as follows: Antibacterial activity against Pseudomonas aeruginosa NCIM 2036 up to 300 ug/ml by standard agar method. It counts as functional, organism-based.
Data set [11] concerns Staphylococcus aureus. The data set is described as follows: Antibacterial activity against Staphylococcus aureus NCIM 2901 up to 300 ug/ml by standard agar method. It counts as functional, organism-based.

SMILES strings stand for the structures. In brackets after ≈: the same amount, converted by molar mass. Activity calls are given as the source filed them. The calls are words filed in the database; no cut-off is given here.

With `COc1ccc(/C=N/NC(=O)CN2CCc3sccc3C2)cc1OC`, the minimum inhibitory concentration (MIC) in data set [1] came to 12.5 µg/mL (≈ 34.8 µM); in data set [2], 37.5 µg/mL (≈ 104 µM); in data set [3], 150 µg/mL (≈ 417 µM); in [4], 150 µg/mL (≈ 417 µM); in [5], 200 µg/mL (≈ 556 µM); in data set [6], 150 µg/mL (≈ 417 µM). In data set [7], the Activity result is “Non-toxic”. Besides, the IC50 in [8] amounted to 619 µM.
On to `Clc1ccc(COC(Cn2ccnc2)c2ccc(Cl)cc2Cl)c(Cl)c1` (stereo unspecified) [MICONAZOLE], for which the MIC in data set [1] stood at 12.5 µg/mL (≈ 30 µM); in data set [2], 25 µg/mL (≈ 60.1 µM).
`COc1ccc(OC)c(/C=N/NC(=O)CN2CCc3sccc3C2)c1`: the MIC in [1] came out at 150 µg/mL (≈ 417 µM); in [2] it was 25 µg/mL (≈ 69.6 µM); in data set [3], 100 µg/mL (≈ 278 µM); in data set [4] it was 75 µg/mL (≈ 209 µM); in data set [5], 250 µg/mL (≈ 696 µM); in [6] it was 125 µg/mL (≈ 348 µM). The Activity result in data set [7] was “Non-toxic”. Moreover, the half-inhibitory concentration (IC50) in data set [8] stood at 689 µM.
In the case of `O=C(O)c1cn(C2CC2)c2cc(N3CCNCC3)c(F)cc2c1=O` [CIPROFLOXACIN], the MIC in data set [4] amounted to 50 µg/mL (≈ 151 µM); in data set [6], 25 µg/mL (≈ 75.4 µM).
Turning to `CC1(C)S[C@@H]2[C@H](NC(=O)[C@H](N)c3ccccc3)C(=O)N2[C@H]1C(=O)O` [AMPICILLIN], the MIC stood at 250 µg/mL (≈ 715 µM) in data set [3], 250 µg/mL (≈ 715 µM) in [4], 100 µg/mL (≈ 286 µM) in data set [5] and 100 µg/mL (≈ 286 µM) in data set [6].
Turning to `CN(C)c1ccc(/C=N/NC(=O)CN2CCc3sccc3C2)cc1`, the MIC in data set [1] was 100 µg/mL (≈ 292 µM); in data set [2] it was 40 µg/mL (≈ 117 µM); in data set [4], 100 µg/mL (≈ 292 µM); in data set [6], 50 µg/mL (≈ 146 µM). The result in [9] and in [10] was inactive. In addition, in data set [7], the Activity result is “Non-toxic”. Besides, the IC50 in data set [8] came to 274 µM.
As for `N=C(N)c1ccc(OCCCCCOc2ccc(C(=N)N)cc2)cc1` [PENTAMIDINE], the IC50 in data set [8] was 16.1 µM.
Consider `O=C(CN1CCc2sccc2C1)N/N=C/c1c(Cl)cccc1Cl`, for which the MIC in [1] stood at 160 µg/mL (≈ 434 µM); in data set [2], 80 µg/mL (≈ 217 µM); in data set [3], 250 µg/mL (≈ 679 µM); in data set [4] it was 250 µg/mL (≈ 679 µM); in data set [5], 150 µg/mL (≈ 407 µM); in data set [6], 50 µg/mL (≈ 136 µM). Moreover, the Activity entry in data set [7] is reported as “Non-toxic”. Moreover, in data set [8], the IC50 amounted to 645 µM.
`COc1cccc(N)c1/C=N/NC(=O)CN1CCc2sccc2C1`: the MIC was found to be 140 µg/mL (≈ 406 µM) in [1], 60 µg/mL (≈ 174 µM) in data set [2], 275 µg/mL (≈ 798 µM) in data set [4] and 175 µg/mL (≈ 508 µM) in data set [6]. Also, the result in [9] and in data set [10] was inactive. Also, the Activity entry in data set [7] is “Non-toxic”. In data set [8], the IC50 was determined as 722 µM.
For the compound `O=C(CN1CCc2sccc2C1)N/N=C/c1ccc(O)c(O)c1`, the MIC in data set [1] came to 75 µg/mL (≈ 226 µM); in data set [2], 75 µg/mL (≈ 226 µM); in [5], 150 µg/mL (≈ 453 µM); in [6], 50 µg/mL (≈ 151 µM). The outcome in [9] and in data set [11] was inactive. The Activity entry in data set [7] is listed as “Non-toxic”. For the same compound, in data set [8], the IC50 was 672 µM.
As for `O=C(CN1CCc2sccc2C1)N/N=C/c1ccc(Cl)cc1`, the MIC in data set [1] came out at 100 µg/mL (≈ 300 µM); in [2] it was 100 µg/mL (≈ 300 µM); in data set [3] it was 100 µg/mL (≈ 300 µM); in [4] it was 50 µg/mL (≈ 150 µM); in data set [5], 50 µg/mL (≈ 150 µM); in data set [6], 25 µg/mL (≈ 74.9 µM). The Activity entry in data set [7] is recorded as “Non-toxic”. Moreover, in [8], the IC50 was found to be 738 µM.
Take `O=C(CN1CCc2sccc2C1)N/N=C/c1ccccc1Cl`: the MIC in [1] amounted to 120 µg/mL (≈ 359 µM); in data set [2], 60 µg/mL (≈ 180 µM); in data set [3], 100 µg/mL (≈ 300 µM); in [4], 100 µg/mL (≈ 300 µM); in [5], 125 µg/mL (≈ 374 µM); in data set [6], 25 µg/mL (≈ 74.9 µM). In data set [7], the Activity result is “Non-toxic”. Also, in [8], the IC50 was determined as 296 µM.
Take `N#Cc1ccc(/C=N/NC(=O)CN2CCc3sccc3C2)cc1`: the MIC in [1] is 140 µg/mL (≈ 432 µM); in data set [2], 80 µg/mL (≈ 247 µM); in [4], 250 µg/mL (≈ 771 µM); in data set [5] it was 150 µg/mL (≈ 462 µM); in data set [6], 100 µg/mL (≈ 308 µM). For the same compound, in data set [9], the result was inactive. In addition, the Activity result in data set [7] is recorded as “Non-toxic”. In addition, the IC50 in data set [8] turned out to be 694 µM.
Turning to `COc1ccc(/C=N/NC(=O)CN2CCc3sccc3C2)c(OC)c1`, the minimum inhibitory concentration (MIC) came out at 50 µg/mL (≈ 139 µM) in data set [1]; 25 µg/mL (≈ 69.6 µM) in data set [2]; 100 µg/mL (≈ 278 µM) in data set [3]; 75 µg/mL (≈ 209 µM) in data set [4]; 250 µg/mL (≈ 696 µM) in data set [5]; 125 µg/mL (≈ 348 µM) in data set [6]. The Activity entry in data set [7] is “Non-toxic”. Besides, the IC50 in data set [8] came to 737 µM.
As for `OC(Cn1cncn1)(Cn1cncn1)c1ccc(F)cc1F` [FLUCONAZOLE], the results for the MIC in data set [1] and in [2] were 10 µg/mL (≈ 32.7 µM) and 5 µg/mL (≈ 16.3 µM), respectively.

A word on the MIC: it is the lowest concentration that inhibits growth of the organism. In general, IC50 refers to the midpoint of a concentration-inhibition curve.
